According to ChEMBL document CHEMBL4020827, “Targeting Multiple Effector Pathways in Pancreatic Ductal Adenocarcinoma with a G-Quadruplex-Binding Small Molecule” (J Med Chem, 2018):

Columns and labels:
[1] = test system: PANC-1; test: Effect on AKT1 gene expression in human PANC1 cells at 400 nM after 24 hrs by RNA sequence analysis relative to control; format: functional
In short: (§1)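 PANC-1 (0.35 x 10^6) or MIA PaCa-2 (1.5 x 10^6) cells seeded overnight in 60 mm plates, then exposed to 400 nM compound for 6 or 24 h; untreated cells as controls. Cells were mycoplasma-free and STR-certified. Differential expression by RNA-seq, called at FDR < 0.1.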

[2] = test system: PANC-1; test: Effect on PCK2 gene expression in human PANC1 cells at 400 nM after 6 hrs by RNA sequence analysis relative to control; format: functional
[3] = test system: MIA PaCa-2; test: Effect on PAK1 gene expression in human MIAPaCa2 cells at 400 nM after 6 hrs by RNA sequence analysis relative to control; format: functional
[4] = test system: MIA PaCa-2; test: Effect on MAPK12 gene expression in human MIAPaCa2 cells at 400 nM after 6 hrs by RNA sequence analysis relative to control; format: functional
[5] = test system: Mus musculus; test: Toxicity in CD-1 nude mouse xenografted with human MIAPaCa2 cells assessed as change in body weight at 15 mg/kg, iv administered twice weekly for 4 weeks measured for 40 days; format: organism-based; settings: in vivo, 960 h
[6] = test system: MIA PaCa-2; test: Effect on SMO gene expression in human MIAPaCa2 cells at 400 nM after 6 hrs by RNA sequence analysis relative to control; format: functional
In short: (§2)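 RNA-seq: cells seeded overnight in 60 mm plates (PANC-1 0.35 x 10^6, MIA PaCa-2 1.5 x 10^6 cells/well), then exposed to 400 nM compound for 6 or 24 h against untreated controls. Cell lines mycoplasma-free by RNA-capture ELISA and STR-profiled. Differentially expressed genes called at FDR < 0.1.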

[7] = test system: MIA PaCa-2; test: Antitumor activity against human MIAPaCa2 cells xenografted in CD-1 nude mouse assessed as change in tumor volume at 15 mg/kg, iv administered twice weekly for 4 weeks measured on day 29 relative to control; format: functional
In short: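 Female CD-1 nude mice (2-3 months, 20−25 g) given 5 x 10^6 MIA PaCa-2 cells subcutaneously in right flank with Matrigel; dosing began once tumors were established (approx. 13 days, mean 0.05 cm3). Eight mice/group, IV in saline twice weekly for 28 days (8 doses) against a saline group. Tumors measured by calliper (length × width × height × π/6), with body weight. Student's t test.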

[8] = Binding affinity to 5'-FAM/3'-TAMRA labeled HSP90B promoter G-quadruplex DNA (unknown origin) assessed as change in melting temperature at 1 uM by FRET assay
In short: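 FRET melting with FAM/TAMRA dual-labelled oligonucleotides at 400 nM, annealed at 95 °C for 10 min in 60 mM potassium cacodylate pH 7.4 and slowly cooled. Ligand final 1 μM; solution contains 50 mM K+. Fluorescence read every 0.5 °C over 30–100 °C with 30 s hold, excitation 450–495 nm and emission 515–545 nm. ΔTm from curve fitting, triplicate measurements.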

[9] = test system: MIA PaCa-2; test: Effect on TEAD4 gene expression in human MIAPaCa2 cells at 400 nM after 24 hrs by RNA sequence analysis relative to control; format: functional; in short: as §2
[10] = test system: MIA PaCa-2; test: Effect on PIK3R3 gene expression in human MIAPaCa2 cells at 400 nM after 6 hrs by RNA sequence analysis relative to control; format: functional
[11] = test system: MIA PaCa-2; test: Effect on ROBO3 gene expression in human MIAPaCa2 cells at 400 nM after 6 hrs by RNA sequence analysis relative to control; format: functional; in short: as §2
[12] = test system: PANC-1; test: Effect on IGF2 gene expression in human PANC1 cells at 400 nM after 24 hrs by RNA sequence analysis relative to control; format: functional; in short: as §1
[13] = test system: MIA PaCa-2; test: Effect on PFKL gene expression in human MIAPaCa2 cells at 400 nM after 6 hrs by RNA sequence analysis relative to control; format: functional
[14] = test system: PANC-1; test: Effect on PIK3R3 gene expression in human PANC1 cells at 400 nM after 24 hrs by RNA sequence analysis relative to control; format: functional
[15] = test system: MIA PaCa-2; test: Effect on PARD6A gene expression in human MIAPaCa2 cells at 400 nM after 24 hrs by RNA sequence analysis relative to control; format: functional
[16] = test system: PANC-1; test: Effect on TP73 gene expression in human PANC1 cells at 400 nM after 24 hrs by RNA sequence analysis relative to control; format: functional; in short: as §2
[17] = test system: WI-38; test: Growth inhibition of human WI38 cells after 96 hrs by SRB assay; format: cell-based; settings: WI-38, 96 h
[18] = test system: PANC-1; test: Effect on SHANK2 gene expression in human PANC1 cells at 400 nM after 6 hrs by RNA sequence analysis relative to control; format: functional; in short: as §2
[19] = test system: PANC-1; test: Effect on PLXNA1 gene expression in human PANC1 cells at 400 nM after 6 hrs by RNA sequence analysis relative to control; format: functional
[20] = test system: MIA PaCa-2; test: Effect on TEAD3 gene expression in human MIAPaCa2 cells at 400 nM after 24 hrs by RNA sequence analysis relative to control; format: functional; in short: as §2
[21] = test system: MIA PaCa-2; test: Effect on TP73 gene expression in human MIAPaCa2 cells at 400 nM after 24 hrs by RNA sequence analysis relative to control; format: functional; in short: as §2
[22] = test system: PANC-1; test: Effect on CBFA2T3 gene expression in human PANC1 cells at 400 nM after 24 hrs by RNA sequence analysis relative to control; format: functional; in short: as §1
[23] = Binding affinity to 5'-FAM/3'-TAMRA labeled KRAS32 promoter G-quadruplex DNA (unknown origin) assessed as change in melting temperature at 1 uM by FRET assay
In short: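 FRET melting of FAM/TAMRA dual-labelled promoter G4 oligonucleotides, 400 nM, annealed at 95 °C for 10 min in 60 mM potassium cacodylate (pH 7.4) then cooled to RT. Ligand at 1 μM in solution with 50 mM K+. Fluorescence (ex 450–495, em 515–545 nm) read every 0.5 °C over 30–100 °C with a 30 sec hold per step. ΔTm from curve fitting; triplicate measurements.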

[24] = test system: MIA PaCa-2; test: Effect on PFKL gene expression in human MIAPaCa2 cells at 400 nM after 24 hrs by RNA sequence analysis relative to control; format: functional
[25] = test system: PANC-1; test: Effect on TEAD2 gene expression in human PANC1 cells at 400 nM after 24 hrs by RNA sequence analysis relative to control; format: functional; in short: as §2
[26] = test system: PANC-1; test: Effect on SMO gene expression in human PANC1 cells at 400 nM after 24 hrs by RNA sequence analysis relative to control; format: functional; in short: as §2
[27] = test system: PANC-1; test: Effect on PFKL gene expression in human PANC1 cells at 400 nM after 6 hrs by RNA sequence analysis relative to control; format: functional
[28] = test system: MIA PaCa-2; test: Effect on PIK3R2 gene expression in human MIAPaCa2 cells at 400 nM after 24 hrs by RNA sequence analysis relative to control; format: functional
[29] = test system: PANC-1; test: Effect on PIK3R2 gene expression in human PANC1 cells at 400 nM after 6 hrs by RNA sequence analysis relative to control; format: functional

O=C1c2ccc3c4c(c(NCCN5CCCC5)cc(c24)C(=O)N1CCCN1CCOCC1)C(=O)N(CCCN1CCOCC1)C3=O
log2FC [1]: -1.04
log2FC [2]: -0.01
log2FC [3]: -0.59
log2FC [4]: -0.47
Activity [5]: Non-Toxic
log2FC [6]: -0.34
Activity [7]: -73.3%
ΔTm [8]: 12.7 °C
log2FC [9]: -0.31
log2FC [10]: -0.28
log2FC [11]: -0.86
log2FC [12]: -1.53
log2FC [13]: 0
log2FC [14]: -0.54
log2FC [15]: -1.4
log2FC [16]: -0.99
IC50 [17]: 1190 nM
log2FC [18]: -1.65
log2FC [19]: -0.84
log2FC [20]: -0.66
log2FC [21]: -1.19
log2FC [22]: -2.25
ΔTm [23]: 9.6 °C
log2FC [24]: -1.18
log2FC [25]: 0.21
log2FC [26]: -0.82
log2FC [27]: -0.21
log2FC [28]: -1.14
log2FC [29]: -0.45
